Reference: paper PMC3220786 (ACS Chemical Biology, 2011)
Where a SMILES comes first, the peptide text is derived from it. [ ]: non-standard residue; d: D form. The star is where a group is joined. NHCH2CH2OH = OCCN*; For = O=C*

Columns and labels:
[1] = tested on: P. yoelii (17XNL strain) sporozoites; assay: Prophylaxis activity test in sporozoite-infected mice; format: in vivo, ICR female mouse
How it was run: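 ICR female mice (7 weeks, 26–36 g) received 50,000 P. yoelii 17XNL sporozoites via the tail vein. Immediately afterwards they were given a single oral gavage dose of test compound at 50 mg kg–1 in corn oil (5 mice). Parasitemia was checked daily by Giemsa-stained tail-snip blood microscopy. Prepatent period = first day parasitemia was seen. Mice were euthanized above 20% parasitemia.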

[2] = tested on: P. falciparum D10attB; assay: SYBR Green proliferation assay, parental D10attB line; format: cell-based; details: Plasmodium falciparum, read-out: IC50 values, D10attB
How it was run: (§1)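 Blood-stage P. falciparum D10attB parental line and ScDHOD-D10attB transgenic line (single integrated copy of yeast DHOD gene) were tested in the SYBR Green proliferation assay. IC50 values are means ± SD of three independent experiments, each in duplicate. The shift compares the transgenic IC50 with the parental IC50.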

[3] = tested on: P. falciparum DEC-R line; assay: SYBR Green proliferation assay, decoquinate-resistant; format: cell-based, Plasmodium falciparum; details: loss of potency against decoquinate-resistant clone
[4] = tested on: P. yoelii sporozoites in HepG2-A16-CD81EGFP cells; format: cell-based, Plasmodium yoelii; details: for IC50: Plasmodium yoelii, in Homo sapiens, read-out: IC50, liver stage
[5] = tested on: P. falciparum ScDHOD-D10attB; assay: SYBR Green proliferation assay, transgenic ScDHOD-D10attB line; format: cell-based, Plasmodium falciparum; details: for IC50: Plasmodium falciparum, read-out: IC50 values, ScDHOD-D10attB; for shift in IC50, ScDHOD-D10attB vs parental line: transgenic parasites expressing yeast dihydroorotate dehydrogenase
How it was run: as §1

[6] = tested on: P. falciparum ATQ-R lines (cytochrome b mutants); assay: SYBR Green proliferation assay, atovaquone-resistant; format: cell-based, Plasmodium falciparum; details: for loss of potency, F267V mutant / loss of potency, residue 144 mutant / loss of potency, triple mutant (M133I/V140T/L181V): ATQ-R line vs parental 3D7; for loss of potency, residue 133 mutants (M133I, M133V) / shift of IC50 across ATQ-R lines (control compounds): ATQ-R lines vs parental 3D7
[7] = target: T1, P. yoelii cytochrome c reductase (Plasmodium yoelii, UniProt Q7PDA7); assay: Ubiquinol-cytochrome c oxidoreductase; format: biochemical
T1 sequence (Q7PDA7 1-376): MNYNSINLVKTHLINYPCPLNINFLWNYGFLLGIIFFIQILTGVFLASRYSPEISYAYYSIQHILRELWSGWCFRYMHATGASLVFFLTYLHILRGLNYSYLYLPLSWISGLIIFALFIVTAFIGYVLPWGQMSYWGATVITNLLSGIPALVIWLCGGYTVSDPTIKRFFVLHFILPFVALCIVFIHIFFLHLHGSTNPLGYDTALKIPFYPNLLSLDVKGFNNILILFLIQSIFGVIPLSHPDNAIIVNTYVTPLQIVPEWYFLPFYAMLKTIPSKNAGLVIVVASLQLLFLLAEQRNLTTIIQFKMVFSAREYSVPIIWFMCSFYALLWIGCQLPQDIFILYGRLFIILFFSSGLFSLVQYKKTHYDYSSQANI
T1 sequence (V7P9V8 31-357 partner): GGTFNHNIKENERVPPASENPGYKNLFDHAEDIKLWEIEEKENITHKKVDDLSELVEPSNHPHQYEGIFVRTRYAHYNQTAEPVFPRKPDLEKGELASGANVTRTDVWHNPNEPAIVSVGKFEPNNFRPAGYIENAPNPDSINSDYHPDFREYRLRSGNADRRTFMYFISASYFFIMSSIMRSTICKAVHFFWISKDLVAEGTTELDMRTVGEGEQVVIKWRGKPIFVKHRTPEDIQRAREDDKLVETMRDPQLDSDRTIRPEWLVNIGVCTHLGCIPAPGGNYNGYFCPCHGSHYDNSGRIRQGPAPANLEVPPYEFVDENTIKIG
T1 sequence (Q7RJI2 1-394 partner): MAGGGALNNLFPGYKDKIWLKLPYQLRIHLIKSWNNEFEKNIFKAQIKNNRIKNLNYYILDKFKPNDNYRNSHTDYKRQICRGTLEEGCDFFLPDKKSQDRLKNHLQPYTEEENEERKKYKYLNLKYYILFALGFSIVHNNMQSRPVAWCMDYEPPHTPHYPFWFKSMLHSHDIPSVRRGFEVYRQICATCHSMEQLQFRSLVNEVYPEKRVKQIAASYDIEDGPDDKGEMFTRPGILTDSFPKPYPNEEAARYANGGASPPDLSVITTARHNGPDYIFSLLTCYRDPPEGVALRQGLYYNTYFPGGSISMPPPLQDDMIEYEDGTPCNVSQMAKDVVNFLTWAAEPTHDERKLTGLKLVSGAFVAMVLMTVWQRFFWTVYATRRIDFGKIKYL

[8] = Cytotoxicity, Ba/F3 cells; format: cell-based, murine; details: mouse
[9] = tested on: P. falciparum 3D7 strain; assay: SYBR Green parasite proliferation assay, 3D7; format: cell-based, Plasmodium falciparum; details: CC50 Ba/F3 / IC50 P. falciparum 3D7
[10] = tested on: Murine pro-B cell line Ba/F3; assay: Cytotoxicity, Ba/F3 cells; format: cell-based; details: read-out: mammalian cell line CC50; Ba/F3; CellTiter Glo reagent
[11] = chickens, iv; cited from earlier work

O=C1C(O)=C([C@H]2CC[C@H](c3ccc(Cl)cc3)CC2)C(=O)c2ccccc21 [atovaquone]
protection / survival of mice ([1]; single oral dose (decoquinate 50 mg kg-1, atovaquone 2.5 mg kg-1)): completely protected | IC50 [2]: 0.512 ± 0.164 nM | fold change in IC50, DEC-R clone vs parental 3D7 [3]: 4 fold | IC50 [4]: 1.7 nM | IC50 [5]: > 1000 nM | shift in IC50, ScDHOD-D10attB vs parental line [5]: > 1900 fold | loss of potency, F267V mutant [6]: 20 fold | loss of potency, residue 144 mutant [6]: ~200 fold | loss of potency, triple mutant (M133I/V140T/L181V) [6]: 2000 fold | loss of potency, residue 133 mutants (M133I, M133V) [6]: ~16 fold | IC50 [7]: 7.6 nM

CC(C)[C@@H]1NC(=O)[C@H](C)OC(=O)[C@@H](C(C)C)NC(=O)[C@@H](C(C)C)OC(=O)[C@H](C(C)C)NC(=O)[C@H](C)OC(=O)[C@@H](C(C)C)NC(=O)[C@@H](C(C)C)OC(=O)[C@H](C(C)C)NC(=O)[C@H](C)OC(=O)[C@@H](C(C)C)NC(=O)[C@@H](C(C)C)OC1=O [Valinomycin]
CC50 at 3 days ([8]; Ba/F3 cells): 91 nM | therapeutic index CC50/IC50 [9]: 12.8

CCCCCCC[N+](CC)(CC)CCCCc1ccc(Cl)cc1 [Clofilium]
CC50 at 3 days ([8]; Ba/F3 cells): > 1250 nM | therapeutic index CC50/IC50 [9]: >2.4

CC(C)C[C@@H](NC(=O)[C@H](C)NC(=O)CNC(=O)[C@@H](NC=O)C(C)C)C(=O)N[C@@H](C)C(=O)N[C@@H](C(=O)N[C@H](C(=O)N[C@@H](C(=O)N[C@@H](Cc1c[nH]c2ccccc12)C(=O)N[C@H](CC(C)C)C(=O)N[C@@H](Cc1c[nH]c2ccccc12)C(=O)N[C@H](CC(C)C)C(=O)N[C@@H](Cc1c[nH]c2ccccc12)C(=O)N[C@H](CC(C)C)C(=O)N[C@@H](Cc1c[nH]c2ccccc12)C(=O)NCCO)C(C)C)C(C)C)C(C)C [Gramicidin A] (For-VGA[dL]A[dV]V[dV]W[dL]W[dL]W[dL]W-NHCH2CH2OH)
CC50 at 3 days ([8]; Ba/F3 cells (murine pro-B cell line)): 110 nM

CCN(CC)CCOc1ccc2c(c1)C(=O)c1cc(OCCN(CC)CC)ccc1-2 [Tilorone]
CC50 at 3 days ([8]; Ba/F3 cells): > 12500 nM | therapeutic index CC50/IC50 [9]: >12.5

CCCCCCCCNC(C)C(O)c1ccc(SC(C)C)cc1 (centres unmarked) [Suloctidil]
CC50 at 3 days ([8]; Ba/F3 cells): 970 nM | therapeutic index CC50/IC50 [9]: 0.6

CN(C)c1ccc(C(=C2C=CC(=[N+](C)C)C=C2)c2ccc(N(C)C)cc2)cc1 [Gentian violet]
CC50 at 3 days ([8]; Ba/F3 cells): > 1250 nM | therapeutic index CC50/IC50 [9]: >4

C[C@@H]1C[C@H](C)C[C@H](C)[C@@H](O)CC(=O)O[C@H]([C@@H]2CCC[C@H]2C(=O)O)C/C=C/C=C(/C#N)[C@H](O)[C@@H](C)C1 [Borrelidin]
CC50 at 3 days ([8]; Ba/F3 cells): 959 nM | therapeutic index CC50/IC50 [9]: 11.6

CO\C=C(C(=O)OC)/C(C)=C\C=C\c1ccc(Cl)c(OC)c1 [Strobilurin B]
CC50 [10]: 3100 nM | therapeutic index CC50/IC50 [9]: 13.5

N=C(N)NCCCCCCCCCCNC(=N)N [Synthalin]
CC50 at 3 days ([8]; Ba/F3 cells): > 5400 nM | therapeutic index CC50/IC50 [9]: >200

CCOC(=O)c1cnc2cc(OCC3CC3)c(OCC3CC3)cc2c1O [Ciproquinate]
CC50 at 3 days ([8]; Ba/F3 cells): > 1250 nM | therapeutic index CC50/IC50 [9]: >156

CCCCCCCCCCOc1cc2c(O)c(C(=O)OCC)cnc2cc1OCC [Decoquinate]
CC50 at 3 days ([8]; Ba/F3 cells): > 12500 nM | prepatent period (day at which parasitemia was first observed) ([1]; single oral dose with 50,000 sporozoites i.v.): 8 days | therapeutic index CC50/IC50 [9]: >2,500 | therapeutic index CC50/IC50 ([9]; listed as decoquinate): > 2,500 | IC50 [2]: 5.3 ± 1.24 nM | fold change in IC50, DEC-R clone vs parental 3D7 [3]: 90 fold | fold increase in liver stage activity over atovaquone [4]: 10 fold | IC50 [4]: 0.177 nM | IC50 [5]: > 1000 nM | t1/2 [11]: 9 to 22 h | loss of potency, F267V mutant [6]: 2 fold | loss of potency, residue 144 mutant [6]: no effect | loss of potency, triple mutant (M133I/V140T/L181V) [6]: 5 fold | loss of potency, residue 133 mutants (M133I, M133V) [6]: did not alter | IC50 [7]: 97 nM

CC1=C[C@H]2O[C@@H]3C[C@H]4OC(=O)/C=C\C=C\C(=O)OCC/C(C)=C/C(=O)OC[C@@]2(CC1)[C@]4(C)[C@]31CO1 [Verrucarin J]
therapeutic index CC50/IC50 [9]: 12.1

Cl.Cl.O=C(Nc1ccc(C2=NCCCN2)cc1)c1ccc(C(=O)Nc2ccc(C3=NCCCN3)cc2)cc1 [NSC 57153]
CC50 [10]: 550 nM | therapeutic index CC50/IC50 [9]: 1.1

O[Si](CCCN1CCCCC1)(c1ccccc1)C1CCCCC1 (centres unmarked) [HHSiD, Hexahydro-sila-difenidol]
CC50 [10]: > 1250 nM | therapeutic index CC50/IC50 [9]: >16.4

COc1ccc(C[C@H]2NC[C@H](O)[C@H]2OC(C)=O)cc1 [Anisomycin]
shift in IC50, ScDHOD-D10attB vs parental line [5]: no shift | shift of IC50 across ATQ-R lines (control compounds) [6]: nearly invariable

Muconomycin B
CC50 [10]: 30 nM | therapeutic index CC50/IC50 [9]: 12.5

COc1ccc(C[C@H](N)C(=O)N[C@H]2[C@@H](O)[C@H](n3cnc4c(N(C)C)ncnc43)O[C@@H]2CO)cc1 [Puromycin]
CC50 at 3 days ([8]; Ba/F3 cells): > 1250 nM | therapeutic index CC50/IC50 [9]: >14.2

CCCOC(=O)C[N+](C)(C)CCOCCCCCCCCCCOCC[N+](C)(C)CC(=O)OCCC [Prodeconium]
CC50 [10]: > 6250 nM | therapeutic index CC50/IC50 [9]: >156

CCC(Cc1cnc2nc(N)nc(N)c2n1)c1ccc(C(=O)N[C@@H](CCC(=O)O)C(=O)O)cc1 (some centres unmarked) [Edatrexate]
CC50 at 3 days ([8]; Ba/F3 cells): 5 nM | therapeutic index CC50/IC50 [9]: 0.1

COc1ccc2cc3[n+](cc2c1OC)CCc1cc2c(cc1-3)OCO2 [Berberine]
CC50 at 3 days ([8]; Ba/F3 cells): 320 nM | therapeutic index CC50/IC50 [9]: 0.6

COC[C@H]1C(=O)NCC(=O)N2NCCC[C@H]2C(=O)N(O)[C@H](C)C(=O)O[C@@H](C(C)C)[C@H](NC(=O)[C@](C)(O)[C@]2(O)CC[C@@H](CC(C)C)[C@H](C)O2)C(=O)N2NCCC[C@@H]2C(=O)N1O [Aurantimycin A]
CC50 [10]: 45 nM | therapeutic index CC50/IC50 [9]: 0.5

OC(c1cc(C(F)(F)F)nc2c(C(F)(F)F)cccc12)C1CCCCN1 (centres unmarked) [mefloquine]
IC50 [2]: 7.88 ± 1.64 nM | IC50 [5]: 4.02 ± 1.4 nM | shift in IC50, ScDHOD-D10attB vs parental line [5]: slight increase in mefloquine sensitivity | shift of IC50 across ATQ-R lines (control compounds) [6]: 2 fold
